Screening data (PubChem BioAssay)
Scp-1 inhibitor – inhibitors of human Scp-1 phosphatase; 340,000 compounds, 0.88% hits; Q9GZU7; Recombinant Scp1, phosphopeptide, malachite green phosphate absorbance; inhibition, % at 20 µM;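 active = inhibition above about 50% at 20 µM, limit read from the data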
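System: truncated SCP-1 phosphatase (76-261aa); medium: Tris acetate buffer pH 5.5 with MgCl2 and Tween-20; incubation: 45 min room-temperature reaction, 5 min colour, 30 min stabiliser; compound: single 20 µM dose, 1% DMSO; reagent: Phosphorylated 17-residue peptide substrate; read-out: % inhibition at 20 µM; technique: colorimetric free-phosphate detection, absorbance 630 nm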
SUMO1-SIM PPI – SUMO1-SIM interaction modulation; P63165; SUMO1 binding to a labelled peptide, TR-FRET, 1 h; inhibition, % at 20 µM; 360,000 compounds, 0.33% hits; in the data active = inhibition above about 37%
GRK2 aptamer HTS – blocks RNA aptamer binding to human GRK2. P25098. bead flow cytometry, FAM-aptamer displacement from GRK2. inhibition of aptamer binding, % at 10 µM. 330,000 compounds, 0.59% hits. AID 488847;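 active = inhibition of aptamer binding above 40%, roughly 3 SD of noise, on plates passing a quality check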;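 note: median bead fluorescence of bound FAM aptamer so fluorescent compounds give negative values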
LMPTP block – blocks human LMPTP phosphatase. 360,000 compounds, 0.22% hits. recombinant LMPTP-A, OMFP fluorogenic substrate, fluorescence intensity. inhibition, % at 20 µM. P24666;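 active = compounds that cut the enzyme signal by at least half of the control window in the single-dose screen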
Target sequence (P24666 whole entry, looked up): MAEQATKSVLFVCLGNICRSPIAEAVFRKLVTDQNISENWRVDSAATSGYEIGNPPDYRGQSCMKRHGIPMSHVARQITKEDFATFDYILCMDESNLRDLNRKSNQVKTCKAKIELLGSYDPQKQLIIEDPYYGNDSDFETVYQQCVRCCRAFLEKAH
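test system = LMPTP-A | amount = 0.625 nM LMPTP-A final | reagent = fluorogenic phosphatase substrate OMFP at 400 µM final | incubation = 50 min at room temperature | benchmarks = no-enzyme low control, uninhibited high control | medium = Bis-Tris pH 6.0, DTT, detergent | signal = fluorescence intensity of OMFP turnover product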
STEP inh – blocks human striatal-enriched tyrosine phosphatase. recombinant STEP, OMFP fluorogenic substrate, fluorescence. inhibition, % at 20 µM. 360,000 compounds, 0.25% hits. AID 588621;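 active = inhibition at 20 µM, scaled per plate between control wells, above about 37%, limit read from the data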
Target sequence (P54829 whole entry, looked up): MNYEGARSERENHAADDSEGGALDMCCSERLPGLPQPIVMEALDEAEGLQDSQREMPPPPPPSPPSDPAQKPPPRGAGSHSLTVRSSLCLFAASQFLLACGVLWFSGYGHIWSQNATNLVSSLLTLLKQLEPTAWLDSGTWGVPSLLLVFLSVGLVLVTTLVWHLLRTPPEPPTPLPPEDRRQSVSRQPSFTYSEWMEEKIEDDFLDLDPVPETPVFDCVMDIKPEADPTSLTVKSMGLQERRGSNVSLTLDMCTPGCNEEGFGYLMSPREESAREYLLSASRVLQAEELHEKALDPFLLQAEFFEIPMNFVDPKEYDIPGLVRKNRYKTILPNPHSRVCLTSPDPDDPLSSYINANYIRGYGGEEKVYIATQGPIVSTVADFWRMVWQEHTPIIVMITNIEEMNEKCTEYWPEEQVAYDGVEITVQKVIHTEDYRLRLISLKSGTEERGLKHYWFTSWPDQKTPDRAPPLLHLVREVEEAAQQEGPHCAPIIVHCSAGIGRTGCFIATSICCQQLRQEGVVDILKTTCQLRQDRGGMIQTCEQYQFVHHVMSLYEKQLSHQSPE
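System: STEP phosphatase, cell-free reaction; Buffer or medium: Bis-Tris pH 6.0 buffer with DTT, detergent; Incubation: 20 min at room temperature, dark; Measured by: fluorescence, 480/540 nm.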
DNMT1 block – blocks human DNA methyltransferase DNMT1 | P26358 | DNMT1 molecular beacon, Hinp1I cleavage, fluorescence | inhibition (reported as % activation of signal), % at 10 µM | 360,000 compounds, 0.83% hits | AID 588458; in the data active = inhibition above about 50%
Scp1 confirm – confirmation of human Scp-1 phosphatase inhibitors | inhibition, % at 20 µM | AID 540281 | shares compounds with Scp-1 inhibitor | recombinant SCP-1 catalytic domain, phosphate release, malachite green absorbance | 2,500 compounds, 61% hits
MG interference – counter-screen for Scp-1 inhibitors: colorimetric interference. shares compounds with Scp-1 inhibitor. Colorimetric interference counterscreen, malachite green absorbance 630 nm. apparent inhibition (interference), % at 20 µM. 2,500 tested, under 10 active;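 note: compounds added after enzyme reaction finished so only phosphate colour detection is probed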
Scp1 DSF – validation of human Scp-1 inhibitors by thermal shift binding | shares compounds with Scp-1 inhibitor | Recombinant SCP1, Sypro Orange thermal shift Tm | thermal shift relative to vanadate control, % at 40 µM | 1,500 compounds, 25% hits | AID 540329;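 active = substances whose mean melting-temperature shift, as a percentage of the reference inhibitor's shift, reaches about 5.3%, limit read from the data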
A number is an active result; 0 = inactive; - = no result shown; ! = not active in a repeat. Sampled rows, rich in hits. Any-hit rate of the full collection: about 2.1%.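 Rule for the calls, unless noted: active = inhibition of at least 30% at 20 µM; inactive = the rest.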

SMILES	Scp-1 inhibitor	SUMO1-SIM PPI	GRK2 aptamer HTS	LMPTP block	STEP inh	DNMT1 block	Scp1 confirm	MG interference	Scp1 DSF
CCc1nnc(NC(=O)CSc2ccc(-c3ccc(-n4cccn4)cc3)nn2)s1	0	0	0	0	0	0	-	-	-
C[n+]1ccccc1/C=N/O	52!	0	0	0	0	0	0	0	-
CCCc1cc(=O)oc2cc(OCC(=O)NC(Cc3c[nH]c4ccc(O)cc34)C(=O)O)c(Cl)cc12 (stereo not drawn)	55.5	0	0	0	0	0	51.0	0	11.3
C=CCC[C@@H](Cc1ccc(F)cc1)C(=O)OC[C@H](Cc1c[nH]c2ccccc12)NC(=O)[C@@H](CC=C)CC(=O)N[C@@H](CO)Cc1ccccc1	0	0	0	0	0	0	-	-	-
CN1CCN(S(=O)(=O)c2cccc(C(=O)N(C)CC(=O)Nc3ccc(F)c(F)c3F)c2)CC1	94.7	0	0	0	0	0	0	0	-
CN(C(=O)c1cc2c(=O)n3ccccc3nc2n1C)C1CCCCC1	80.0	0	0	0	0	0	0	0	-
C=C(C)CN(CC)c1nc(N)c2c(N)nc3c(c2c1C#N)CC(=O)N3C12CC3CC(CC(C3)C1)C2	0	0	0	0	0	0	-	-	-
CCC(=NNS(=O)(=O)c1ccc(C)cc1)c1ccc(OC)c(C)c1	-	0	-	0	0	0	-	-	-
Cc1ccn2c(=O)nc(SCC(=O)NCc3ccccc3)nc2c1	87	0	0	0	0	0	61	0	5.7
COCCN(C(=O)COC(=O)Cc1coc2cc3c(cc12)CCC3)c1c(N)n(Cc2ccccc2)c(=O)[nH]c1=O	67	0	0	0	0	0	55	0	0
Cc1oc(/N=C/c2cccc3ccccc23)c(C#N)c1C	65	0	0	0	0	0	0	0	-
Cc1ccc(NC(=O)C(=O)NCCCN2CCCC2=O)cc1	0	0	0	0	0	0	-	-	-
C=CCc1cc(/C=C/c2nc(O)c([N+](=O)[O-])c(=O)[nH]2)cc(OC)c1O	63.7	0	0	0	0	0	58.5	0	11.1
C=CC#CC1(O)CC(C)[N+](C)(C)CC1C (stereo not drawn)	104	0	0	0	0	0	78	0	0
CC1(c2ccc(Cl)cc2)NC(=O)N(CC(=O)Nc2cccnc2Cl)C1=O (stereo not drawn)	0	0	0	0	0	0	-	-	-
COc1cccc(CNC(=O)c2cc(S(=O)(=O)N3CCCCC3)c[nH]2)c1	0	0	0	0	0	0	-	-	-
CCCCC(=O)Nc1nc(C)c(-c2csc(Nc3cc(Cl)ccc3OC)n2)s1	0	0	0	0	0	0	-	-	-
COc1ccc(NC(=O)c2ccc(CNc3c(NC4CCCCC4)c(=O)c3=O)cc2)c(OC)c1	0	0	0	0	0	0	-	-	-
CN(C)c1ccc(C=NN2C(=O)CSC2=S)c(Cl)c1	-	0	-	0	0	0	-	-	-
Cc1noc(C)c1C(=O)N1CCC1(C)C(=O)NS(=O)(=O)Cc1cccc(Cl)c1 (stereo not drawn)	-	0	-	0	0	0	-	-	-
CC1CC(C)CN(C(=O)c2ccccc2Nc2ccc(SC(F)F)cc2)C1 (stereo not drawn)	0	0	0	0	0	0	-	-	-
Cc1ccc(-n2[nH]c(C)c(/C=N/Nc3ccc([N+](=O)[O-])cc3[N+](=O)[O-])c2=O)cc1C	95.5	0	0	0	70.3	0	67.5	0	10.7
COc1cccc(N(CC(=O)NC2CCCCC2)C(=O)CCC(=O)Nc2nccs2)c1	0	0	0	0	0	0	-	-	-
CC(=O)Nc1ccc(S(=O)(=O)N(C)CC(=O)OCC(=O)N2CCN(C(=O)c3ccco3)CC2)cc1	74.5	0	0	0	0	0	71.4	0	0
O=C1NC[C@H](CCCCN2C[C@@H](Cc3ccccc3)N(Cc3ccccc3)C(=O)C2=O)N(CCC2CCCCC2)C1=O	-	0	-	0	-	-	-	-	-
SMILES	Scp-1 inhibitor	SUMO1-SIM PPI	GRK2 aptamer HTS	LMPTP block	STEP inh	DNMT1 block	Scp1 confirm	MG interference	Scp1 DSF
COc1ccc(-c2coc3c(C)c4oc(=O)c(CCC(=O)O)c(C)c4cc23)cc1	0	0	0	0	0	0	-	-	-
CCCCOc1cc(NCc2ccccc2)c2ncn(C(C)C)c2c1	0	0	0	0	0	0	-	-	-
Cc1cccc(OCC(=O)NCC(=O)N=Nc2c(O)[nH]c3ccc([N+](=O)[O-])cc23)c1	59	0	0	0	0	0	0	0	-
Cc1nn(CCc2nn[nH]n2)c2nc(-c3ccccc3)cc(C(F)(F)F)c12	63.6	0	0	0	0	0	70.6	0	0
CCOC(=O)C1=C(C)NC(C)=C(C(=O)OCC)C1C(=O)OCC(=O)N(CC)C1CCS(=O)(=O)C1 (stereo not drawn)	0	0	0	0	0	0	-	-	-
c1ccc(NC2=NCCN2CCC2CCCCC2)cc1	0	0	0	0	0	0	-	-	-
O=C(Nc1ccc(O)cc1)c1ccc2c(c1)C(=O)N(Cc1ccco1)C2=O	0	0	0	0	0	0	-	-	-
Cc1ccnc(NS(=O)(=O)c2ccc(NC(=O)Cc3ccc(Br)cc3)cc2)n1	0	0	0	0	0	0	-	-	-
CN(C)c1ccc(/C=C2\C(=N)N3N=C(CC(=O)N4CCCC4)SC3=NC2=O)cc1Br	58	0	0	0	0	0	0	0	-
CCCCCC(=O)N=Nc1c(O)[nH]c2ccc([N+](=O)[O-])cc12	0	0	0	0	0	0	-	-	-
Cc1ccc(-c2csc(C3=C(O)CN(NC(=O)c4ccco4)C3=N)n2)cc1	51	0	0	0	0	0	35	0	0
CCOc1c(Br)cc(Br)cc1/C=C1\SC(N)=NC1=O	85.1	0	0	0	0	0	0	0	-
Cc1nn(C)c(Cl)c1S(=O)(=O)N1CCC(CO)(CCc2ccccc2)CC1	81	0	0	0	0	0	0	0	-
COCCn1nnnc1CN1CCC(C)CC1	0	0	0	0	0	0	-	-	-
Cn1c(SCC(=O)N/N=C/C=C\c2ccccc2[N+](=O)[O-])nc2ccccc21	0	0	0	0	0	0	-	-	-
Cc1ccccc1NC(=O)CSc1n[nH]c(-c2ccccn2)n1	62.8	0	0	0	0	0	0	0	-
COCCC(=O)N1CCC(Oc2ccc(C(=O)N3CCCC(CCCO)C3)cc2)CC1 (stereo not drawn)	0	0	0	0	0	0	-	-	-
O=C(C[n+]1ccn(CCCNP2(=O)C=C(c3ccccc3)OC(c3ccccc3)=C2)c1)c1cccs1	0	0	0	0	0	0	-	-	-
Cc1ccc(N=Cc2cc(Cc3ccccc3Cl)cc([N+](=O)[O-])c2O)c(O)c1	0	0	0	0	0	0	-	-	-
